# Screens: PubChem, several laboratories
# This is a sample that favours compounds with a hit; in the whole collection about 4% have one here.
# Measles CPE: compounds protecting cells from measles virus cytopathic effect, primary screen, measles RdRp inhibitor project, single point, MLSMR library, absorbance. 140,000 compounds, 1.5% hits. Measles virus-infected cells, CPE protection. protection (pct of control), % at 4 µM; in the data active means protection mostly above about 24%, no sharp cut-off; inactive means mostly below about 26%
# Mdm2 ligase inh: MDM2-luciferase reporter signal enhancers, primary screen, MDM2 E3 ligase inhibitor project, cell-based, luminescence, 1536-well; E3 ubiquitin-protein ligase Mdm2 (Homo sapiens), Q00987; cell-based MDM2 ubiquitination luciferase reporter, 2 h; 0 = plate control, 100 = twice control, blank-subtracted; signal enhancement, % at 5 µM; 210,000 compounds, 0.11% hits; AID 1230, 2008;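 active means signal enhancement of 30% or more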;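 further: luminescence tracks abundance of the self-degrading MDM2-luciferase fusion protein; higher signal means inhibition of MDM2 E3 ligase activity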
# Target sequence (Q00987 whole entry, looked up, the tested form may be a part): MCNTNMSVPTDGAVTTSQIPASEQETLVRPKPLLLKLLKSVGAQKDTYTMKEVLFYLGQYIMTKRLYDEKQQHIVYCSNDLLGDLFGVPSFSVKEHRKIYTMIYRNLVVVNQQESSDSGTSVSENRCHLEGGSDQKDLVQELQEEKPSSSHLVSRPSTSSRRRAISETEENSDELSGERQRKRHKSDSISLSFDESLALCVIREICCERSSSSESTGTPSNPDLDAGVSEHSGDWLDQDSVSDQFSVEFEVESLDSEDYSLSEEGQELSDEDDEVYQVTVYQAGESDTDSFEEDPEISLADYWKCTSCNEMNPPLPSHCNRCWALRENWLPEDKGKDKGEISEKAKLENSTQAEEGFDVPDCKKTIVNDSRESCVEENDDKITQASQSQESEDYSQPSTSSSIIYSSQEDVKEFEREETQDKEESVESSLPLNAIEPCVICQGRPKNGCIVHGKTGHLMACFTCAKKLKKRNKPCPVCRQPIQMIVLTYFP
#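 test system = mammalian cells stably expressing self-ubiquitinating, self-degrading MDM2 E3–luciferase fusion | quantity = 2000 cells/well | incubation = cell settling 4 h, compound treatment 2 h, both 37 °C | signal = luminescence with SteadyLite reagent, 15 min at room temperature | evaluation = % enhancement relative to plate controls after blank subtraction | benchmarks = plate controls and plate blanks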
# RAM inhibit: inhibitors of the yeast RAM network, primary screen, dse1pr::URA3 reporter, 5-FOA selection | S. cerevisiae dse1pr::URA3 reporter, 5-FOA growth OD615, 2 d; analog-sensitive cbk1-as2 kinase mutant strain | inhibition, % at 50 µM | 190,000 compounds, 1.8% hits | AID 868, 2007;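 active means inhibition above a set limit, 3 SD over mean compound inhibition, cut at about 8.4% in these data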;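 further: 0% = DMSO-only wells with no growth and 100% = 10 µM 1-NA-PP1 full growth; inhibition rescues growth on 5-FOA so higher OD means more RAM inhibition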
# INS promoter inh: inhibitors of insulin promoter-driven GFP, primary screen, imaging, TRM-6 cells (human fetal islet line), eGFP reporter, cell count; reporter expression induced with tamoxifen; inhibition, % at 2 µM; 130,000 compounds, 0.9% hits; AID 1273, 2008;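 active means inhibition above the mean plus 3 SD, with well images judged a real hit on visual review, cut at about 60% in these data, passing the limit was not always enough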
# Yeast lifespan up: compounds extending yeast replicative lifespan, primary screen, S. cerevisiae, OD615; S. cerevisiae growth with nicotinamide; deaD strain in restrictive glucose medium; inhibition of the nicotinamide effect, % at 10 µM; 130,000 compounds, 0.68% hits; AID 775, 2007;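 active means inhibition above a set limit, placed 3 SD over the median of all compounds, cut at about 26% in these data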;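 further: 0% = nicotinamide-treated wells and 100% = cells grown without nicotinamide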
#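 Assay system: engineered S. cerevisiae DeaD replicative-lifespan strain, galactose-grown log-phase cells; Buffer or medium: CSMM-D glucose medium, restrictive; Probe or stimulus: nicotinamide 1.5 mM; Compound: single dose 10 µM compound, 0.25% DMSO; Schedule: 4 h preincubation then 48 h treatment at 30 °C; Technique: OD615 measurement.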
# Yeast growth inh: growth inhibitors of yeast BB579 in restrictive medium, primary screen, yeast lifespan-shortening project, S. cerevisiae | 140,000 compounds, 0.51% hits | inhibition, % at 10 µM | OD615, 48 h;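 active means inhibition above a set limit, 3 SD over the mean compound inhibition, cut at about 44% in these data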
#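 Test system: Saccharomyces cerevisiae DeaD strain BB579, replicative lifespan model yeast | Buffer or medium: Restrictive CSMM-D medium | Doses: One dose, 10 µM compound with 0.25% DMSO | Incubation: 48 h exposure, 30 °C | Detection: Culture absorbance at 615 nm | Control set: Amphotericin B at 10 µg/mL as positive control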
# Starred values were filed as active, the others as inactive; nt = no result given.
SMILES,Measles CPE,Mdm2 ligase inh,RAM inhibit,INS promoter inh,Yeast lifespan up,Yeast growth inh
CCOC(=O)Nc1ccc(C(=O)Oc2ccccc2)c(O)c1,40*,-8,5,17,-27,-55
Cc1ccn2c(/C=N/OCc3ccc(F)cc3)c(-c3ccc(Cl)cc3)nc2c1,8,-8,9.7*,42,-3,-19
O=C(COC(=O)c1cc(Br)ccc1Cl)NC(=O)NCc1ccccc1,3,5,3,19,8,-37
O=C(CN1CCN(c2ccccc2O)CC1)Nc1cccnc1Cl,nt,0,2,nt,nt,nt
CCC(=O)Nc1cccc(-c2csc(-c3ccccc3)n2)c1,6,-11,3,0,-7,-7
O=C(NCc1ccc2c(c1)OCO2)c1ccc(COc2cc(Cl)ccc2Cl)o1,19,-13,9.4*,nt,-4,-42
Cc1ccccc1-n1c(C)nnc1SCc1nc2ccccc2s1,3,-33,1,nt,-4,-69
O=C(Cc1c[nH]c2ccccc12)NCc1ccccc1F,nt,-1,-1,nt,nt,nt
COCCCNC(=O)/C(C#N)=c1\s/c(=C\c2ccccc2OC(F)F)c(=O)n1CCCOC,4,5,3,nt,7,-27
C=CCN(CC=C)C(=O)C(=O)c1ccn(-c2c(C)csc2C(=O)OC)c1,nt,-21,0,nt,nt,nt
O=C(Oc1ccc2c(c1)O/C(=C\c1ccncc1)C2=O)c1ccccc1,40*,-5,-1,nt,23,-41
COC(=O)c1ccc(CSc2nnc(C)n2N)o1,23,nt,2,-55,2,-17
Cc1cc(C=C2C(=O)c3ccccc3C2=O)c(C)n1-c1ccc(C(=O)O)cc1,nt,-8,5,nt,nt,nt
O=C(COC(=O)c1ccccc1Cl)NC(=O)NCc1ccccc1,68*,-1,2,-8,-4,-2
O=C(NCCNCCO)c1c(O)c2cccc3c2n(c1=O)CCC3,4,-13,-1,-14,33*,-10
COc1ccc(NS(=O)(=O)c2ccc(N3CCCC3)c(NC(=S)Nc3cccc(S(=O)(=O)N(C)C)c3)c2)cc1,4,-9,0,-8,-1,2
CCOC(=O)N1CCN(C(=O)CSCC(=O)Nc2nc(-c3ccc(-c4ccccc4)cc3)cs2)CC1,44*,-33,2,nt,-10,16
S=C(Nc1ccc2nccnc2c1)N1CCOCC1,nt,6,2,nt,nt,nt
CCN(CC)Cc1c(O)ccc2c([N+](=O)[O-])c(C)n(-c3ccc(OC)cc3)c12,5,-16,4,78*,nt,-52
CC(C)CNC(=O)Cn1c(=O)c2c(ncn2CC(C)C)n(Cc2ccccc2)c1=O,nt,0,3,nt,nt,nt
CC1(C(=O)NCCN2CCOCC2)C=CC2(CCCCC2)N1C(=O)c1ccccc1 (stereo not drawn),4,nt,1,-10,-4,-47
O=C(NC(=S)Nc1nc2ccc(F)cc2s1)c1ccco1,nt,0,3,45,nt,nt
CC(C)C(=O)NC(c1cccs1)c1cc([N+](=O)[O-])c2cccnc2c1O (stereo not drawn),1,-7,-2,nt,-13,1
CC(/C=C1\SC(=S)N(NS(=O)(=O)c2ccc(C)cc2)C1=O)=C\c1ccccc1,nt,-7,nt,nt,nt,nt
CCc1c(C)c2nncn2[nH]c1=O,41,-18,1,nt,2,-29
SMILES,Measles CPE,Mdm2 ligase inh,RAM inhibit,INS promoter inh,Yeast lifespan up,Yeast growth inh
C=CCN1C(=O)/C(=C2/Sc3ccccc3N2C)SC1=Nc1c(C)n[nH]c1C,6,-54,4,-34,-20,-19
Cc1ccccc1-c1nsc(SCC(=O)Nc2ccc3c(c2)OCO3)n1,7,-6,9.4*,13,1,-6
O=C(CCCC(=O)N(CC(=O)NC1CCCC1)C1CCCC1)Nc1ccccn1,70*,-3,0,-23,5,-48
CCN(CC)C(=O)/C(=C/c1cn(S(=O)(=O)N(C)C)c2ccccc12)NC(=O)c1ccc(OC)cc1,nt,7,2,nt,nt,nt
Cc1ccc(C(=O)OCn2ncc(Cl)c(Cl)c2=O)cc1,1,17,-2,-194,-12,86*
O=C(CCN1C(=O)/C(=C/c2ccccc2Cl)SC1=S)NNC(=O)c1cccnc1,nt,-55,nt,nt,nt,nt
COc1ccc(CCNC(=O)c2cnn3c(C(F)F)cc(C)nc23)cc1OC,3,-12,-1,nt,3,51*
COc1ccc(CNC(=O)CN(Cc2ccc(F)cc2)C(=O)c2csnn2)cc1,nt,-20,0,nt,nt,nt
N#CC1=C(N)N2C(=C(C#N)C1c1cccc(Br)c1)Nc1ccccc12 (stereo not drawn),23,-15,8.9*,nt,1,-44
COc1cc(/C=C2\C(=O)ON=C2c2ccccc2)cc(Cl)c1O,nt,4,-1,nt,nt,nt
CCC(=O)Nc1ccc(C(=O)CSc2nnc(-c3ccccc3F)n2CCc2ccccc2)cc1,nt,-5,7,-9,1,-27
Cc1nc2ccc(NC(=O)c3cccc(C(F)(F)F)c3)cc2o1,61*,-3,2,32,-29,-31
Cc1cc(O)cc2c1C(c1ccc(F)cc1)CC1(CC(C)(C)NC(=S)N1)O2 (stereo not drawn),nt,8,2,nt,nt,nt
COC(=O)c1ccc(Oc2nc(C(N)=O)cc(-c3ccccc3)n2)cc1,6,2,2,61*,-27,-57
CC(C)NC(=O)c1onc(CSc2ccc(Cl)cc2)c1C(=O)NC(C)C,nt,-6,nt,nt,nt,nt
CCCNC(=O)OC[C@H]1O[C@H](CCO/N=C(\C)CCN2CCc3nc(-c4ccccc4)c(-c4ccccc4)cc3C2)C=C[C@@H]1Oc1ccc(OC)cc1,21,nt,0,5,32*,-57
O=C(Nc1cccc(C(F)(F)F)c1)NC1CCCCC1,6,-6,2,-36,-4,-66
Cc1ccccc1-n1c(C)nnc1SCC(=O)N1CCc2ccccc2C1,13,-2,-1,11,-2,-16
COc1cc([N+](=O)[O-])ccc1NC(=O)CSc1n[nH]c(C(C)C)n1,nt,-23,1,nt,nt,nt
CCOC(=O)c1ccccc1N1C(=O)CSC1=S,13,-6,0,29,37*,-25
NC(=O)Nc1ccc(F)cc1,70*,-6,-1,28,-7,-53
Cc1c(C(=O)N2CCCc3ccccc32)oc2ccc(S(=O)(=O)N3CCOCC3)cc12,6,-3,0,nt,-13,-26
Cc1noc(NS(=O)(=O)c2ccc(N/C=C/C(=O)c3ccc(F)cc3)cc2)c1C,nt,-35,11*,21,nt,nt
